In ChEMBL document CHEMBL6074702, “Discovery of 4-(5-Membered)Heteroarylether-6-methylpicolinamide Negative Allosteric Modulators of Metabotropic Glutamate Receptor Subtype 5” (ACS Med Chem Lett, 2024):
Calls of active or inactive are those of the source. The calls are words filed in the database; no cut-off is given here.

Experiments:
[1] = Unbound fraction in rat plasma at 5 uM incubated for 6 hrs by equilibrium dialysis based LC-MS/MS analysis; type: ADME, cell-free
Procedure, shortened: (§1)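 Equilibrium dialysis of plasma spiked at 5 μM final against DPBS, in triplicate, 6 h at 37 °C. Samples were matrix-matched, acetonitrile-extracted with carbamazepine as internal standard, and analyzed by LC-MS/MS. fu = buffer-side/plasma-side analyte:IS peak area ratio, mean of 3 replicates.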

[2] = target: Metabotropic glutamate receptor 1 (Homo sapiens) (UniProt Q13255); assay: Negative allosteric modulation of tetracycline-inducible human mGlu1 receptor expressed in human T-REx-293 cells by calcium mobilization assay; type: functional, cell-based
Sequence of Metabotropic glutamate receptor 1 (Homo sapiens) (Q13255 19-1194 limits assumed): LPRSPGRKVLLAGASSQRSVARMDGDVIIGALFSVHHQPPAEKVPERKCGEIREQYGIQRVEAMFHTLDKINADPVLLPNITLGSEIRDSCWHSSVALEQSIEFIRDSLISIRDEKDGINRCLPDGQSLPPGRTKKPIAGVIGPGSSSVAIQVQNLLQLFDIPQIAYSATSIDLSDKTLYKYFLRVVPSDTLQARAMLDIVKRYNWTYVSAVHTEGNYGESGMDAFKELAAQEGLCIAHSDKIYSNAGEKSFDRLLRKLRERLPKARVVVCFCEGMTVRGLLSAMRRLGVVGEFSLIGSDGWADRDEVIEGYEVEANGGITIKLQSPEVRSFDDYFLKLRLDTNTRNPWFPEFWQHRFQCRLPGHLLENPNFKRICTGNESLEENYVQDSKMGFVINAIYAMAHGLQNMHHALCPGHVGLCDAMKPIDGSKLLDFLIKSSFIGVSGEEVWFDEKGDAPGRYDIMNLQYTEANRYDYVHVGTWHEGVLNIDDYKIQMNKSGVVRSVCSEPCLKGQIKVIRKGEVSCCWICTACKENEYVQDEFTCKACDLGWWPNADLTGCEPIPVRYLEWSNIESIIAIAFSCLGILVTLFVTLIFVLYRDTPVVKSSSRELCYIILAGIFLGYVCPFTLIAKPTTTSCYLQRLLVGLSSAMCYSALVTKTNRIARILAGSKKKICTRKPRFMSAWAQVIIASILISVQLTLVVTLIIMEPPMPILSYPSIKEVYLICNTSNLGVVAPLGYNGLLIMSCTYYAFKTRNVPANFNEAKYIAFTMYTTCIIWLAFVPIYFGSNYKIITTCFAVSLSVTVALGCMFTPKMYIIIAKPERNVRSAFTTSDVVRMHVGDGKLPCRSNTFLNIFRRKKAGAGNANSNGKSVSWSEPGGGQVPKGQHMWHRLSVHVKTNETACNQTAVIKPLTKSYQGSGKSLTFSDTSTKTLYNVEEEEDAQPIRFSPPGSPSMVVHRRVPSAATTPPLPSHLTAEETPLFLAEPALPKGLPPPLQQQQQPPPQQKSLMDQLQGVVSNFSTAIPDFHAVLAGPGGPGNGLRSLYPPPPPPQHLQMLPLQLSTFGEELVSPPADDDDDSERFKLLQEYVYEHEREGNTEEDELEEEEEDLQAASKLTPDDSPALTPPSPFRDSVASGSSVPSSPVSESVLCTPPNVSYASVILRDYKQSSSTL

[3] = target: Metabotropic glutamate receptor 2 (Homo sapiens) (UniProt Q14416); assay: Negative allosteric modulation of human mGlu2 receptor expressed in HEK293 cells harboring GIRK by thallium flux assay; type: cell-based
Sequence of Metabotropic glutamate receptor 2 (Homo sapiens) (Q14416 19-872 limits assumed): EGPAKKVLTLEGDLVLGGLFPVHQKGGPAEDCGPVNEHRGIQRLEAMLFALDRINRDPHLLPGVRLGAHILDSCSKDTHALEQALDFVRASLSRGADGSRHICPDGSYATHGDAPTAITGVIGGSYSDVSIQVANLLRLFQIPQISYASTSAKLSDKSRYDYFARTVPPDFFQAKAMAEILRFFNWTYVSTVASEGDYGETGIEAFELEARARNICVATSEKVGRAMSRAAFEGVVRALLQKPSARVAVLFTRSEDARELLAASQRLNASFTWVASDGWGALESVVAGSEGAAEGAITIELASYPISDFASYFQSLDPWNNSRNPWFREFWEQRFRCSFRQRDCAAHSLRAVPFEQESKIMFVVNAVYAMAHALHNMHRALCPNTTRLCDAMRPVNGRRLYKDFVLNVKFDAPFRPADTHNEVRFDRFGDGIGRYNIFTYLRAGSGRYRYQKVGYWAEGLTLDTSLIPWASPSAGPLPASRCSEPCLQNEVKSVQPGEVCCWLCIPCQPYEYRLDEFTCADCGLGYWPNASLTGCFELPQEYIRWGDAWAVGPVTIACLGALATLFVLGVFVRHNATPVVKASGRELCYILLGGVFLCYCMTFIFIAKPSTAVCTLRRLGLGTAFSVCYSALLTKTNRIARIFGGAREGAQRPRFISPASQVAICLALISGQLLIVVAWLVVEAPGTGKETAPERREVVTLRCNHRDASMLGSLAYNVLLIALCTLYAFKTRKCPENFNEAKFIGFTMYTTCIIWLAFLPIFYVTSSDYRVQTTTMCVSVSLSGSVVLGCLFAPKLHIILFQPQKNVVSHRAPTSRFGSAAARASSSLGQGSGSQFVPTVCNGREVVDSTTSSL

[4] = target: Metabotropic glutamate receptor 3 (Homo sapiens) (UniProt Q14832); assay: Negative allosteric modulation of human mGlu3 receptor expressed in HEK293 cells harboring GIRK assessed as maximal inhibition response by thallium flux assay relative to glutamate; type: cell-based; conditions: filed as negative allosteric modulator
[5] = target: Metabotropic glutamate receptor 4 (Homo sapiens) (UniProt Q14833); assay: Negative allosteric modulation of human mGlu4 receptor expressed in CHO cells co-expressing Gqi5 assessed as inhibition of glutamate induced calcium mobilization preincubated for 142 sec followed by glutamate addition at EC20 concentration for 120 sec and measured after 40 sec addition of glutamate at EC80 concentration by Fluo-4 AM dye based fluorescence assay relative to glutamate; type: functional, cell-based; conditions: time 302.0 sec
Sequence of Metabotropic glutamate receptor 4 (Homo sapiens) (Q14833 whole entry): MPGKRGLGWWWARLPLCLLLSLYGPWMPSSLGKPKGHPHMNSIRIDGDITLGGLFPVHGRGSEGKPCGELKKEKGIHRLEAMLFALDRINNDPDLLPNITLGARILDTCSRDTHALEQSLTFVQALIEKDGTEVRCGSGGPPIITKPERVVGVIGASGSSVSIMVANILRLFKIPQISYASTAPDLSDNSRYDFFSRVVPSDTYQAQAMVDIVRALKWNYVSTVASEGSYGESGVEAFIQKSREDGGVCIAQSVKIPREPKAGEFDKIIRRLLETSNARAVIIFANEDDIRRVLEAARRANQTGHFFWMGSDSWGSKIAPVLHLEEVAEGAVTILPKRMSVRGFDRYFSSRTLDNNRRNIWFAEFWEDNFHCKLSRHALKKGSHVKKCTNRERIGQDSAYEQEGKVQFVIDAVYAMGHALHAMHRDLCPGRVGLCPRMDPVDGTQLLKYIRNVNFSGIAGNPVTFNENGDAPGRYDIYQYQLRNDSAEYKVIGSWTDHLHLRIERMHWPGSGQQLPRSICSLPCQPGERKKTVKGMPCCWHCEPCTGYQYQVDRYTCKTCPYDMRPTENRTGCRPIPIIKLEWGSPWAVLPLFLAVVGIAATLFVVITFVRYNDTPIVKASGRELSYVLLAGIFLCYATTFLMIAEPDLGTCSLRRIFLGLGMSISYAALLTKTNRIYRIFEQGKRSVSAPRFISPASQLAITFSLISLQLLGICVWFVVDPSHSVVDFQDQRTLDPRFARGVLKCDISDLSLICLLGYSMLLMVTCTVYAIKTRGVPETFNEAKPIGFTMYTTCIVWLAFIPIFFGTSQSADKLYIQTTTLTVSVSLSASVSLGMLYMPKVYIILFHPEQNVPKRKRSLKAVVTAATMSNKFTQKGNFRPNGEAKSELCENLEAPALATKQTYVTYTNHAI

[6] = target: Metabotropic glutamate receptor 7 (Homo sapiens) (UniProt Q14831); assay: (§2) Negative allosteric modulation of human mGlu7 receptor expressed in HEK293-A co-expressing Galpha15 assessed as inhibition of DL-AP4 induced-calcium mobilization preincubated for 140 sec followed by DL-AP4 addition at EC20 concentration for 125 sec and measured after 90 sec addition of glutamate at EC80 concentration by Fluo-4 AM dye based fluorescence assay; type: functional, cell-based; conditions: time 355.0 sec
Sequence of Metabotropic glutamate receptor 7 (Homo sapiens) (Q14831 whole entry): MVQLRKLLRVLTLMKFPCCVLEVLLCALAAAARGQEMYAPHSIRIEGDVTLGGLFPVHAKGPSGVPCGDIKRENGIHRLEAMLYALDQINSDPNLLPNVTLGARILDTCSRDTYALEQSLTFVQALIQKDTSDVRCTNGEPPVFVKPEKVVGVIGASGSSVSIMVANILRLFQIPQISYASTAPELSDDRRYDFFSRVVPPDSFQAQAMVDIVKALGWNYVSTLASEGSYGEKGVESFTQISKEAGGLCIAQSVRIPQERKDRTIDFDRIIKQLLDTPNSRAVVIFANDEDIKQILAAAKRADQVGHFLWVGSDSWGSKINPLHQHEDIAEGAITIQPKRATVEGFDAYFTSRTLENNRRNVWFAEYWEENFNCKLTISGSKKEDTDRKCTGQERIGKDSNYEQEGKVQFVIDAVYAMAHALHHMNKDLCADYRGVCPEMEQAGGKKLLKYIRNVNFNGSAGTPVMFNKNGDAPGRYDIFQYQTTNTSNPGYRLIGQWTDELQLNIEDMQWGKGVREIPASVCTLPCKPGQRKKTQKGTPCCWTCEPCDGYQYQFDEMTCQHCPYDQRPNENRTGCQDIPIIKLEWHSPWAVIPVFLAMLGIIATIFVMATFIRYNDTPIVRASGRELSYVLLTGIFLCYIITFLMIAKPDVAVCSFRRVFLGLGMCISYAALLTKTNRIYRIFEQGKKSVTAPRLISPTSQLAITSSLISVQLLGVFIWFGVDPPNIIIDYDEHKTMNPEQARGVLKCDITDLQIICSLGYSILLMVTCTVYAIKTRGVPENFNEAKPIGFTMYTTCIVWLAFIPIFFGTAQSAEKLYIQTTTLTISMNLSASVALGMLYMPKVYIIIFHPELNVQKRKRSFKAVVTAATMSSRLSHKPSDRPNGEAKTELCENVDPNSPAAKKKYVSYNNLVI
Procedure, shortened: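 HEK293 cells stably co-expressing human mGlu7 and mouse Gα15 were plated at 15,000/well in dialyzed-FBS medium and grown overnight at 37 °C. They were loaded with Fluo-4-AM (final 1.15 μM) for 50 min at RT, then read at RT in a triple-add assay with DL-AP4 as agonist. Compounds were run as 10-point 1:3 curves; ex 480/em 530 nm. Data were normalized to maximal agonist response and fitted to a four-parameter logistic equation.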

[7] = target: Metabotropic glutamate receptor 8 (Homo sapiens) (UniProt O00222); assay: as §2, with “mGlu8” for “mGlu7 receptor”, “HEK293-A” for “HEK293-A co-expressing Galpha15”, “glutamate” for “DL-AP4”; type: functional, cell-based; conditions: time 355.0 sec
Sequence of Metabotropic glutamate receptor 8 (Homo sapiens) (O00222 whole entry): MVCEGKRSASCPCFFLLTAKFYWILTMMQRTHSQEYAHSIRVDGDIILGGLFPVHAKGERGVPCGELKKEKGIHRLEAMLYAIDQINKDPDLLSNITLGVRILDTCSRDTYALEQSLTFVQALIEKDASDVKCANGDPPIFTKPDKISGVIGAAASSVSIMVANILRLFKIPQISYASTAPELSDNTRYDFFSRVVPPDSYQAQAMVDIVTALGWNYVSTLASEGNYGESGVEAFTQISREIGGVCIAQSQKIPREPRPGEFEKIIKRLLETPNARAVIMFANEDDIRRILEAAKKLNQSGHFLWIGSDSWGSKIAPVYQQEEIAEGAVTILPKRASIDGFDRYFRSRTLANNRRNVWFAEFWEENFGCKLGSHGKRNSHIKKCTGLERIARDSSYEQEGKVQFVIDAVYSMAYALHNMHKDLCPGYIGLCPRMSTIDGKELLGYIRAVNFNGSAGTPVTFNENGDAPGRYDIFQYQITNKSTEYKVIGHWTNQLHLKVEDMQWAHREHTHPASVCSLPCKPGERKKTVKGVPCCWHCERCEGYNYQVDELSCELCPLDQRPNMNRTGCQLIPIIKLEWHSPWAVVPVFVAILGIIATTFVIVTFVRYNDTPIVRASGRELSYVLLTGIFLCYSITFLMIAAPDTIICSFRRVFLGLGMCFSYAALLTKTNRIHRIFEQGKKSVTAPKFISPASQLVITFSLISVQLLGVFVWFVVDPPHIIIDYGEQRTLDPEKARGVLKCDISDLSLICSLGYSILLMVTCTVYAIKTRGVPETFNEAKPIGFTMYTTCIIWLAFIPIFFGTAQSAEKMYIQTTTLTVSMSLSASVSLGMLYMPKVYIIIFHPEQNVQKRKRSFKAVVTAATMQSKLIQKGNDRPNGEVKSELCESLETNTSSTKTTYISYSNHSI
Procedure, shortened: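 HEK293 cells stably co-expressing human mGlu8 and mouse Gα15 were plated at 15,000/well and grown overnight. Fluo-4-AM (final 1.15 μM) was loaded for 50 min at 37 °C, […]. The FDSS run was at RT: compound, then glutamate EC20, then EC80 additions. Compounds were run as 10-point 1:3 curves; ex 480/em 530 nm. Data were normalized to glutamate ECmax and fitted to a four-parameter logistic equation.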

[8] = Drug metabolism in cryopreserved human Hepatocyte assessed as amide hydrolysis mediated metabolite formation at 10 uM measured after 4 hrs; type: ADME, cell-based; conditions: hepatocytes
Procedure, shortened: (§3)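 Rat, dog, monkey and human hepatocytes were incubated with 10 μM compound and sampled at 0 and 4 h. Metabolites were tentatively identified by accurate-mass LC-MS (observed m/z). Retention times were taken from MS extracted ion chromatograms.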

[9] = Drug metabolism in cryopreserved rat Hepatocyte assessed as amide hydrolysis mediated metabolite formation at 10 uM measured after 4 hrs; type: ADME, cell-based; conditions: hepatocytes; procedure, shortened: as §3
[10] = Drug metabolism in cryopreserved dog Hepatocyte assessed as amide hydrolysis mediated metabolite formation at 10 uM measured after 4 hrs; type: ADME, cell-based, Canis lupus familiaris; conditions: hepatocytes; procedure, shortened: as §3
[11] = Drug metabolism in cryopreserved cynomolgus monkey Hepatocyte assessed as amide hydrolysis mediated metabolite formation at 10 uM measured after 4 hrs; type: ADME, cell-based, Macaca fascicularis; conditions: hepatocytes; procedure, shortened: as §3
[12] = Unbound fraction in human plasma at 5 uM incubated for 6 hrs by equilibrium dialysis based LC-MS/MS analysis; type: ADME, cell-free; procedure, shortened: as §1
[13] = Unbound fraction in rat brain at 1 uM incubated for 6 hrs by equilibrium dialysis based LC-MS/MS analysis; type: ADME, tissue-based
Procedure, shortened: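 Naïve rat brain was homogenized in DPBS (1:3 w/w) and dialyzed against DPBS at 1 μM final, in triplicate, 6 h at 37 °C. Quantification was by LC-MS/MS. Diluted fu2 = buffer/homogenate peak area ratio, corrected to undiluted fu using the 1/4 dilution equation; mean of 3 replicates.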

[14] = Ratio of unbound drug concentration in Sprague-Dawley rat brain to plasma at 0.2 mg/kg, iv measured after 0.25 hrs by LC-MS/MS analysis; type: ADME, organism-based
Procedure, shortened: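 Male Sprague Dawley rats (n = 1) received a single IV dose through a jugular catheter, formulated in 10% ethanol/40% PEG400/50% DMSO at 0.5 mL/kg. Terminal plasma (K2EDTA) and whole brain were taken at 15 min. Brain was homogenized in isopropanol:water 7:3. Samples were acetonitrile-precipitated with carbamazepine as internal standard and quantified by LC-MS/MS against a plasma standard curve, with dilution correction.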

A Fu [1] of 0.219 was found for Cc1cc(Oc2ccnn2C)cc(C(=O)Nc2nc(C)cs2)n1 in this work.

With Cc1cc(Oc2cnn(C)c2)cc(C(=O)Nc2ccc(F)cn2)n1 the Activity [2] was “inactive”, the Activity [3] was “inactive” and the Imax [4] was 58%. For the same compound, the Activity [5] was “inactive”, the Activity [6] was “inactive” and the Activity [7] was “inactive”. The Drug metabolism [8] was “metabolite_detected”, the Drug metabolism [9] was “metabolite_detected” and the Drug metabolism [10] was “metabolite_detected”. The Drug metabolism [11] was “metabolite_detected”.

With Cc1cc(Oc2cnn(C)c2C(F)(F)F)cc(C(=O)Nc2nc(C)cs2)n1 the Fu [1] was “Not_determined(Unstable)”, the Fu [12] was 0.004 and the Fu [13] was 0.003. The “K(p,uu,brain)” value [14] was “Not_determined(Unstable)”.

For Cc1cccc(NC(=O)c2cc(Oc3ccnn3C)cc(C)n2)n1, the Fu [1] was “Not_determined(Unstable)” and the “K(p,uu,brain)” value [14] was “Not_determined(Unstable)”.

For Cc1cc(Oc2cnn(C)c2C(F)(F)F)cc(C(=O)Nc2ccc(F)cn2)n1, the Fu [1] was “Not_determined(Unstable)”, the Fu [13] was 0.002 and the “K(p,uu,brain)” value [14] was “Not_determined(Unstable)”.

With Cc1cccc(NC(=O)c2cc(Oc3cnn(C)c3C(F)(F)F)cc(C)n2)n1 the Fu [1] was “Not_determined(Unstable)” and the “K(p,uu,brain)” value [14] was “Not_determined(Unstable)”.

For Cc1cccc(NC(=O)c2cc(Oc3cc(C)nn3C)cc(C)n2)n1, the Fu [1] was “Not_determined(Unstable)” and the “K(p,uu,brain)” value [14] was “Not_determined(Unstable)”.
